The target of test [1] is T1, Geranylgeranyl transferase type I (Homo sapiens, UniProt P49354+P53609). The test can be described thus: Minimal concentration required to inhibit Rap 1a processing (prenylation) in PSN-1 cell. The class given is functional, cell-based.
Test [2] has as its system Rat1. The test can be described thus: Inhibition of colony formation in v-H-ras-transformed RAT1 cells. The settings on record: Rattus norvegicus. The format is functional. In outline:
(§1)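 Anchorage-independent growth of ras-transformed RAT1 cells in soft agar, read as colony formation. Potency is reported as IC90 for blocking colonies.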

For test [3], the target named is T2, Protein farnesyltransferase (Homo sapiens, UniProt P49354+P49356). The test can be described thus: In vitro inhibition against human Farnesyltransferase catalyzed by incorporation of [3H]- FPP into recombinant Ras-CVIM. The format is protein-complex assay.
Test [4] deals with T1, Geranylgeranyl transferase type I. The test can be described thus: In vitro inhibition against human Geranylgeranyl transferase type I catalyzed by incorporation of [3H]- GGPP (geranylgeranyl pyrophosphate) into biotinylated peptide corresponding to the c-terminus of human Ki-Ras. The class given is protein-complex assay. In a few lines: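 Human GGPTase-I transferred [3H]GGPP onto a biotinylated human Ki-Ras C-terminal peptide. Enzyme and inhibitor were preincubated 30 min with 5 mM ATP before reaction. Some values were instead run without preincubation. IC50 is the concentration halving incorporation.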

Test [5] deals with T2, Protein farnesyltransferase. The test can be described thus: Concentration required to displace 50% of a radiolabeled farnesyltransferase inhibitor from FPTase in cultured Ha-Ras transformed RAT1 cells. The class given is functional, cell-based.
Test [6] deals with Rat1. The test can be described thus: Inhibition of colony formation in K-ras-transformed RAT1 cells, ranges from 0.3-1. The format is functional. The settings on record: Rattus norvegicus. In outline: as §1
Test [7] concerns Rat1. The test can be described thus: Percent RAT1 cell survival at 10 uM assessed by MTT viability staining. The class given is functional. The conditions noted are these: Rattus norvegicus, read-out: Survival.

The values below come from ChEMBL document CHEMBL1134715, “Aryloxy substituted N-arylpiperazinones as dual inhibitors of farnesyltransferase and geranylgeranyltransferase-I” (Bioorg Med Chem Lett, 2001).

Converted amounts (≈) assume the structure as drawn.

Regarding `N#Cc1ccc(Cn2cncc2CN2CCN(c3cccc(Cl)c3)C(=O)C2)cc1` [L-778123 FREE BASE], in test [1], the MIC stood at 1 µM (≈ 0.406 µg/mL). The 90% effect level in the test with Rat1 [2] (IC90) was put at 0.1 µM.
For `N#Cc1ccc(Cn2cncc2CN2CCN(c3cccc(Cl)c3)C(=O)C2)cc1Oc1cccc(Cl)c1`, the IC50 (as a rule, the concentration needed to halve the response being measured) in test [3] stood at 0.004 µM; in test [4], 0.02 µM; in test [5], 0.093 µM.
With `N#Cc1ccc(Cn2cncc2CN2CCN(c3cccc(Cl)c3)C(=O)C2)cc1Oc1cccnc1`, the values for the IC50 in test [3], in test [4] and in test [5] were 0.011 µM, 0.052 µM and 0.017 µM, respectively. The compound also returned an MIC in test [1] of 1 µM (≈ 0.499 µg/mL).
On to `O=C1CN(Cc2cncn2Cc2cccc(Oc3ccccc3)c2)CCN1c1ccc(Cl)cc1`, for which the IC50 in test [3] is 0.67 µM; in test [4], 0.136 µM.
Turning to `N#Cc1ccc(Cn2cncc2CN2CCN(c3cccc(Cl)c3)C(=O)C2)cc1Oc1ccccc1`, the figures for the IC50 in test [3], in test [4] and in test [5] were 0.007 µM, 0.022 µM and 0.11 µM, respectively. Besides, the IC90 – broadly, the concentration at which the effect reaches the 90% level – stood at 1 µM with Rat1 [6] and 0.3 µM with Rat1 [2]. The same compound showed an MIC in test [1] of 1 µM (≈ 0.498 µg/mL). In the test with Rat1 [7], the viability at 10 µM is 80%.
Regarding `N#Cc1cc(Cn2cncc2CN2CCN(c3cccc(Cl)c3)C(=O)C2)ccc1Oc1ccccc1`, the IC50 in test [3] worked out at 0.009 µM; in test [4] it was 0.809 µM.
For `N#Cc1ccc(Cn2cncc2CN2CCN(c3cccc(Cl)c3)C(=O)C2)cc1Oc1ccccc1Cl`, the values for the IC50 in test [3], in test [4] and in test [5] were 0.007 µM, 0.0007 µM and 0.041 µM, respectively. In test [1], this compound registered an MIC of 0.3 µM (≈ 0.16 µg/mL).
With `N#Cc1ccc(Cn2cncc2CN2CCN(c3cccc(Cl)c3)C(=O)C2)cc1Oc1ccc2c(c1)CCCC2`, the IC50 in test [3] was determined as 0.004 µM; in test [4], 0.29 µM.
On to `N#Cc1ccc(Cn2cncc2CN2CCN(c3cccc(Cl)c3)C(=O)C2)cc1Oc1cccc(OCCO)c1`, for which the IC50 in test [3] amounted to 0.0025 µM; in test [4], 0.0013 µM; in test [5], 0.008 µM. The compound also returned an MIC in test [1] of 3 µM (≈ 1.67 µg/mL).
Regarding `N#Cc1ccc(Cn2cncc2CN2CCN(c3cccc(Cl)c3)C(=O)C2)cc1Oc1ccc(OCc2ccccc2)cc1`, the IC50 in test [3] stood at 0.032 µM; in test [4], 0.062 µM; in test [5], 0.311 µM.
In turn, `O=C1CN(Cc2cncn2Cc2cccc(Oc3ccccc3)c2)CCN1c1cccc(Cl)c1` had an IC50 in test [4] of 0.065 µM.
With `N#Cc1ccc(Cn2cncc2CN2CCN(c3cccc(Cl)c3)C(=O)C2)cc1Oc1ccc2ccccc2c1`, the IC50 in test [3] was found to be 0.001 µM; in test [4] it was 0.199 µM; in test [5], 0.048 µM.
Consider `N#Cc1ccc(Cn2cncc2CN2CCN(c3cccc(Cl)c3)C(=O)C2)cc1Oc1ccc(Cl)cc1`, for which the IC50 in test [3] was found to be 0.019 µM; in test [4], 0.015 µM; in test [5] it was 0.35 µM.
`N#Cc1ccc(Cn2cncc2CN2CCN(c3cccc(Cl)c3)C(=O)C2)cc1Sc1ccccc1`: the values for the IC50 in test [3], in test [4] and in test [5] were 0.018 µM, 0.012 µM and 0.255 µM, respectively.
Regarding `O=C1CN(Cc2cncn2Cc2cccc(Oc3ccccc3)c2)CCN1c1ccc(C(F)(F)F)cc1`, the IC50 in test [3] is 5.77 µM; in test [4], 0.155 µM.
